# According to ChEMBL document CHEMBL2311473, “Characterization of antimicrobial, cytotoxic, and antiendotoxin properties of short peptides with different hydrophobic amino acids at "a" and "d" positions of a heptad repeat sequence” (J Med Chem, 2013):
# Activity calls are given as the source filed them. The calls are words filed in the database; no cut-off is given here.
# Tests used:
# [1] = Cytotoxicity against human RBC assessed as hemolysis at 60 uM; assay type: cell-based, Erythrocyte; conditions: red blood cells (RBC), read-out: Activity
# Summary of the method: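 hRBCs in PBS exposed to peptide. Hemoglobin release read as supernatant absorbance at 540 nm. Hemolysis % = (Asample − Ablank)/(Atriton − Ablank) × 100, with PBS blank and 0.2% Triton X-100 (final) as 100% reference.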
# [2] = Binding affinity to PE/PG lipid vesicles assessed as decrease in decrease in acrylamide-induced tryptophan fluorescence quenching at 1 uM; assay type: physicochemical
# Summary of the method: (§1)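 Acrylamide quencher added in aliquots from 3.0 M stock to peptide with PC/Chol (8:1) or PE/PG (7:3) SUVs, peptide/lipid 1:100. Trp excited at 295 nm. Values corrected for dilution and vesicle-blank scatter, then fitted to Stern–Volmer F0/F = 1 + KSV[Q].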
# Pseudomonas aeruginosa = assay: Antibacterial activity against Pseudomonas aeruginosa ATCC BAA-427 after 18 hrs by broth dilution method; assay type: functional; conditions: ATCC BAA-427, 18 h
# Summary of the method: (§2)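 Bacteria grown aerobically at 37 °C in Mueller-Hinton broth to mid-log phase (OD600), diluted to ~10^6 cfu/mL, then mixed 1:1 with 2-fold serial peptide dilutions in water. Incubation ~18 h at 37 °C before MIC read-out (μM).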
# NIH3T3 = assay: Cytotoxicity against mouse 3T3 cells assessed as cell viability up to 25 uM by MTT assay; assay type: cell-based
# Summary of the method: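 Murine 3T3 fibroblasts, grown in DMEM/IMDM with 10% FCS at 37 °C, 5% CO2, seeded at 10000 cells/well. Viability after peptide exposure measured by MTT (mitochondrial dehydrogenase) across a dose range.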
# Staphylococcus aureus [3] = assay: Antibacterial activity against Staphylococcus aureus ATCC 9144 after 18 hrs by broth dilution method; assay type: functional; conditions: ATCC 9144, 18 h; summary of the method: as §2
# Sporothrix schenckii = assay: Antifungal activity against Sporothrix schenckii after 72 hrs by NCCLS microbroth dilution method; assay type: functional
# Summary of the method: (§3)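 Microbroth dilution in MOPS-buffered RPMI 1640 following NCCLS guidelines. Inoculum 1−5 × 10^3 cells/mL, peptide range 50−0.36 (mass/mL). Plates held in a moist chamber at 35 °C and A492 read after 48 h (Candida spp.), 72 h (A. fumigatus, S. schenckii, C. neoformans) or 96 h (T. mentagrophytes). MIC taken as 90% growth inhibition versus growth control.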
# Escherichia coli [4] = assay: Drug uptake in Escherichia coli ATCC 10536 assessed as membrane localization at 3 uM after 30 mins by confocal microscopic analysis; assay type: ADME, organism-based; conditions: in vivo, 0.5 h
# Summary of the method: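 E. coli (~10^6 CFU/mL) in LB incubated with fluorescent-labeled peptide (~3.0 μM) for half an hour. Cells centrifuged, washed and imaged by confocal microscopy (DIC and fluorescence).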
# [5] = Drug uptake in human RBC assessed as membrane localization at 9 uM after 10 to 30 mins by confocal microscopic analysis; assay type: ADME; conditions: erythrocyte
# Summary of the method: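 Fresh hRBCs (3% in PBS) incubated with NBD-labeled peptide (~9.0 μM) for 10–30 min at 37 °C. Washed, fixed in 2% paraformaldehyde 10 min, and imaged by confocal microscopy at constant photomultiplier setting.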
# Lipopolysaccharide (LPS) [6] = assay: Binding affinity to FITC-tagged LPS assessed as induction of disintegration up to 40 uM by […]; conditions: in the assay text read “fluorescence dequenching” for “circular dichroism”
# Summary of the method: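 FITC-LPS (0.5 μg/mL) titrated with increasing peptide concentrations. Disaggregation read as dequenching, i.e. rise in FITC fluorescence, monitored after each addition until emission reached equilibrium.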
# Lipopolysaccharide (LPS) [7] = assay: Binding affinity to LPS assessed as inhibition of LPS-induced LAL enzyme activation at 4.5 uM after 30 mins by spectrophotometric analysis
# Summary of the method: (§4)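 Chromogenic limulus amoebocyte lysate endotoxin kit. Peptide binding to LPS estimated from inhibition of LPS-induced LAL enzyme activation, i.e. reduced substrate colour, and reported as percentage LPS binding.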
# Lipopolysaccharide (LPS) [8] = assay: Binding affinity to LPS assessed as inhibition of LPS-induced LAL enzyme activation at 9 uM after 30 mins by spectrophotometric analysis; summary of the method: as §4
# Escherichia coli [9] = assay: Bactericidal activity against Escherichia coli ATCC 10536 assessed as induction of membrane damage at 5 uM after 30 mins by propidium iodide staining-based flow cytometric analysis; assay type: functional, organism-based
# Summary of the method: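 Mid-log E. coli incubated with peptide (~5.0 μM) 30 min at 37 °C with shaking. Cells washed twice in PBS, stained with propidium iodide 30 min at 4 °C, washed and resuspended. 10000 events per sample by flow cytometry, compared with peptide-free control.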
# RAW264.7 [10] = assay: Antiinflammatory activity in mouse RAW264.7 cells assessed as inhibition of LPS-induced TNFalpha secretion at 1.5 to 4.5 uM after 12 hrs by ELISA; assay type: functional, cell-based
# Summary of the method: (§5)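 RAW 264.7 cells treated with LPS alone or LPS plus peptide. TNF-α and IL-6 measured by ELISA in culture supernatant and expressed as percentage inhibition of LPS-induced secretion. Mean of three independent experiments, SD shown.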
# [11] = tested on: Staphylococcus epidermidis; assay: Antibacterial activity against Staphylococcus epidermidis NRRL B-4268 after 18 hrs by broth dilution method; assay type: functional; conditions: NRRL B-4268, 18 h; summary of the method: as §2
# Klebsiella pneumoniae = assay: Antibacterial activity against Klebsiella pneumoniae ATCC 27736 after 18 hrs by broth dilution method; assay type: functional; conditions: ATCC 27736, 18 h; summary of the method: as §2
# [12] = Binding affinity to PE/PG lipid vesicles assessed as induction of large blue shift at 1 uM by fluorescence assay; assay type: physicochemical
# [13] = Binding affinity to PC/Chol lipid vesicles assessed as decrease in acrylamide-induced tryptophan fluorescence quenching at 1 uM; assay type: physicochemical; summary of the method: as §1
# [14] = Binding affinity to PC/Chol lipid vesicles assessed as induction of large blue shift at 1 uM by fluorescence assay; assay type: physicochemical
# RAW264.7 [15] = assay: Antiinflammatory activity in mouse RAW264.7 cells assessed as downregulation of LPS-induced TNFalpha expression at 4.5 uM after 24 hrs by Western blotting analysis; assay type: functional, cell-based
# Summary of the method: (§6)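 RAW 264.7 cells (~2 × 10^5) stimulated with LPS 1 μg/mL plus peptide 4.5 μM for 24 h. Cells washed in ice-cold PBS and lysed in Laemmli buffer. SDS-PAGE (8% gel iNOS-2, 12% TNF-α), nitrocellulose transfer, alkaline phosphatase secondary with NBT/BCIP. Band densities normalized to β-actin. LPS-only and untreated cells served as controls.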
# Lipopolysaccharide (LPS) [16] = assay: Binding affinity to LPS assessed as increase in helical structure at 36 uM by circular dichroism analysis
# Summary of the method: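 CD spectra of peptides (36 μM) recorded alone and with LPS at 3.8 and 6.25 μM.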
# Bacillus subtilis = assay: Antibacterial activity against Bacillus subtilis ATCC 6633 after 18 hrs by broth dilution method; assay type: functional; conditions: ATCC 6633, 18 h; summary of the method: as §2
# RAW264.7 [17] = assay: Antiinflammatory activity in mouse RAW264.7 cells assessed as inhibition of LPS-induced NO production at 6 uM by Griess method; assay type: functional; design: scale not given: the % may be the effect or the level left
# Summary of the method: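 RAW 264.7 cells plated at 5 × 10^5/well and exposed to LPS (E. coli 0111:B4, 1 μg/mL) together with peptide at varying doses. Cells with and without LPS served as maximum and basal NO controls. Nitrite in the supernatant measured by Griess reagent at 548 nm against a sodium nitrite standard curve, and percent inhibition of NO calculated.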
# RAW264.7 [18] = assay: Antiinflammatory activity in mouse RAW264.7 cells assessed as downregulation of LPS-induced iNOS2 expression at 4.5 uM after 24 hrs by Western blotting analysis; assay type: functional, cell-based; summary of the method: as §6
# [19] = Cytotoxicity against human RBC assessed as induction of membrane damage at 25 uM after 5 mins by annexin V-FITC staining-based FACS flow cytometric analysis; assay type: cell-based; conditions: erythrocyte
# Summary of the method: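 hRBCs (~3.0 × 10^7 cells/mL) treated with peptide (~25.0 μM) for 5 min at room temperature. Stained with FITC-annexin V and analysed by flow cytometry, 10000 events, compared with untreated control.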
# RAW264.7 [20] = assay: Antiinflammatory activity in mouse RAW264.7 cells assessed as inhibition of LPS-induced IL6 secretion at 1.5 to 4.5 uM after 12 hrs by ELISA; assay type: functional, cell-based; summary of the method: as §5
# Staphylococcus aureus [21] = assay: Antibacterial activity against methicillin-resistant Staphylococcus aureus after 18 hrs by broth dilution method; assay type: functional; summary of the method: as §2
# Aspergillus fumigatus = assay: Antifungal activity against Aspergillus fumigatus after 72 hrs by NCCLS microbroth dilution method; assay type: functional; summary of the method: as §3
# [22] = Cytotoxicity against human RBC assessed as induction of membrane depolarization at up to 16 uM by DiSC3(5) staining-based fluorescence assay; assay type: cell-based; conditions: erythrocyte
# Summary of the method: (§7)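 Membrane potential dye diS-C3-5 preincubated 1 h with hRBC or S. aureus suspensions; I0 is steady-state fluorescence after this incubation. Peptide then added at varying concentrations. Depolarization expressed as percentage fluorescence recovery (Ft) versus peptide concentration.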
# Lipopolysaccharide (LPS) [23] = assay: Binding affinity to LPS assessed as inhibition of LPS-induced LAL enzyme activation at 18 uM after 30 mins by spectrophotometric analysis; summary of the method: as §4
# [24] = Induction of dissipation of diffusion potential in PE/PG lipid vesicles by fluorescence assay; assay type: physicochemical
# Summary of the method: (§8)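 SUVs of PC/Chol (8:1 w/w) or PE/PG (7:3 w/w) treated with peptide. Dissipation of diffusion potential taken as percentage fluorescence recovery ~5 min after peptide addition, with valinomycin used for reference levels. Plotted against peptide/lipid molar ratio.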
# Escherichia coli [25] = assay: Antibacterial activity against Escherichia coli ATCC 10536 after 18 hrs by broth dilution method; assay type: functional; conditions: ATCC 10536, 18 h; summary of the method: as §2
# [26] = tested on: Trichophyton mentagrophytes; assay: Antifungal activity against Trichophyton mentagrophytes after 96 hrs by NCCLS microbroth dilution method; assay type: functional; summary of the method: as §3
# Candida albicans = assay: Antifungal activity against Candida albicans after 48 hrs by NCCLS microbroth dilution method; assay type: functional; summary of the method: as §3
# Candida parapsilosis = assay: Antifungal activity against Candida parapsilosis ATCC 22019 after 48 hrs by NCCLS microbroth dilution method; assay type: functional; conditions: Lodderomyces parapsilosis, ATCC 22019, 48 h; summary of the method: as §3
# [27] = Induction of dissipation of diffusion potential in PC/Chol lipid vesicles by fluorescence assay; assay type: physicochemical; summary of the method: as §8
# Cryptococcus neoformans = assay: Antifungal activity against Cryptococcus neoformans after 72 hrs by NCCLS microbroth dilution method; assay type: functional; summary of the method: as §3
# Staphylococcus aureus [28] = assay: Bactericidal activity against Staphylococcus aureus ATCC 9144 assessed as induction of membrane depolarization at up to 7 uM by DiSC3(5) staining-based fluorescence assay; assay type: functional, organism-based; summary of the method: as §7
compound,measurement,setting,value
C[C@H](N)C(=O)O [ALANINE],hemolysis at 60 µM,[1],1%
same,Activity,[2],Active
same,MIC,Pseudomonas aeruginosa,6.25 µM
same,Activity,NIH3T3,Toxic
same,MIC,Staphylococcus aureus [3],6.25 µM
same,MIC,Sporothrix schenckii,25 µM
same,Drug uptake,Escherichia coli [4],Active
same,Drug uptake,[5],Not Active
same,Activity,Lipopolysaccharide (LPS) [6],Active
same,inhibition,Lipopolysaccharide (LPS) [7],3%
same,inhibition,Lipopolysaccharide (LPS) [8],7%
same,Activity,Escherichia coli [9],Active
same,inhibition,RAW264.7 [10],Active
same,MIC,[11],8 µM
same,MIC,Klebsiella pneumoniae,25 µM
same,Activity,[12],Active
same,Activity,[13],Not Active
same,Activity,[14],Not Active
same,Activity,RAW264.7 [15],Active
same,Activity,Lipopolysaccharide (LPS) [16],Active
same,MIC,Bacillus subtilis,20 µM
same,Activity,RAW264.7 [17],13%
same,Activity,RAW264.7 [18],Active
same,Activity,[19],Non-toxic
same,inhibition,RAW264.7 [20],Active
same,MIC,Staphylococcus aureus [21],> 25 µM
same,MIC,Aspergillus fumigatus,> 25 µM
same,Activity,[22],Non-toxic
same,inhibition,Lipopolysaccharide (LPS) [23],10%
same,Activity,[24],Active
same,MIC,Escherichia coli [25],4.5 µM
same,MIC,[26],> 25 µM
same,MIC,Candida albicans,> 25 µM
same,MIC,Candida parapsilosis,25 µM
same,Activity,[27],Active
same,MIC,Cryptococcus neoformans,> 25 µM
same,Activity,Staphylococcus aureus [28],Active
